Only some compounds are listed: those with a hit (about 3.3% of all), similar ones and a draw of the others.
ABCB6 inh 2 = human ABCB6 transporter inhibition | Q9NP58 | hit rate 0.19% among 360,000 | K562-ABCB6 porphyrin accumulation, flow cytometry, 1 h; hits give low values | fluorescence ratio to DMSO, % at 10 µM | AID 602162;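 active = fluorescence ratio to DMSO below 75%, the collection mean minus 3 SD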;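 also: signal is porphyrin accumulated inside mitochondria; 100% equals median channel fluorescence of DMSO control wells; lower ratio means ABCB6 inhibition with less porphyrin fluorescence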
Target sequence (Q9NP58 whole entry, looked up): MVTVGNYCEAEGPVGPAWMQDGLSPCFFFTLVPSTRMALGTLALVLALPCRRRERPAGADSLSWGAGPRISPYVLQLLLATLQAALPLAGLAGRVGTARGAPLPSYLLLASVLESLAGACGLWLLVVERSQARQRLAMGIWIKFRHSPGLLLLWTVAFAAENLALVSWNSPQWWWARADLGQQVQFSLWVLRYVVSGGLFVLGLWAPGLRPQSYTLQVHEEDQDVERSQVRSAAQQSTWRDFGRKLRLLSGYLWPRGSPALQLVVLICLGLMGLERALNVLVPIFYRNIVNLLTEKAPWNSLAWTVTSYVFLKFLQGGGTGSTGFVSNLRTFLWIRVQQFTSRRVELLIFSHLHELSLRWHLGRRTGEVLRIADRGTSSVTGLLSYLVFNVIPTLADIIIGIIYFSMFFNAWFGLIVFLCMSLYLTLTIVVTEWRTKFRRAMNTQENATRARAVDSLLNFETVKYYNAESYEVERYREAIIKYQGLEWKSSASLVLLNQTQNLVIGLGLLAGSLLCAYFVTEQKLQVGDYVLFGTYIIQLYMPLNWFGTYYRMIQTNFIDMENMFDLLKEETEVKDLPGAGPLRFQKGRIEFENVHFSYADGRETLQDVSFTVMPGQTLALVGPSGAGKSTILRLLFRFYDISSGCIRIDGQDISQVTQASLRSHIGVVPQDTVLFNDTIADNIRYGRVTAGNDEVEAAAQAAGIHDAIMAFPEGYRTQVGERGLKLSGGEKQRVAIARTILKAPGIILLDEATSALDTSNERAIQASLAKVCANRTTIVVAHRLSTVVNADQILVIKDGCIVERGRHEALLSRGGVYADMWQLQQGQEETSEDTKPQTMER
FXN GAA850 act = activators of GAA850 frataxin (FXN) promoter | activation, % at 6 µM | HEK293 lucGAA850 FXN promoter luciferase reporter, 24 h; percent of 10 µM SAHA response | AID 540364 | hit rate 0.56% among 360,000;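 active = activation above the average of all compounds screened plus 3 SD, cutoff fixed separately per campaign, cut at about 7.5% in these data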;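 also: 0% = DMSO wells and 100% = 10 µM SAHA wells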
STAT3 act = STAT3 signaling activation. U3A cells, IL-6 STAT3-luciferase reporter, luminescence; 100% = signal with IL-6 EC80 alone. activation (% of control), % at 5.6 µM. hit rate 0.91% among 190,000. AID 871;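 active = activation above the screen-wide mean of compound activation plus 3 SD, cut at about 130% in these data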;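 also: 0% = background luminescence of wells with medium and substrate only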
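Test system: Human STAT1-deficient U3A cells with stable STAT3-luciferase reporter | Also added: Interleukin-6, 33 ng/mL | Timing: Compound pre-incubation 1 h before IL-6, then 6 h stimulation at 37 °C | Technique: Luciferase reporter luminescence | Read-out: Percent of IL-6-only median luminescence | Benchmarks: IL-6-only wells as 100% reference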
AHR act = activators of human aryl hydrocarbon receptor | P35869 | AHR-responsive luciferase reporter cells, luminescence | activation, % at 5 µM | hit rate 2.5% among 320,000 | AID 2796; in the data active = activation above about 47%;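 also: 0% = vehicle wells and 100% = reference agonist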
GAA30 counter = GAA30 FXN promoter activation counter-screen; shares compounds with FXN GAA850 act; HEK293 lucGAA30 FXN promoter luciferase, 24 h; DMSO = 0%, 5 µM ipriflavone = 100%; activation, % at 6 µM; hit rate 66% among 1,900; AID 588350;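 active = mean activation above the mean of solvent-only control wells plus 3 SD, cut at about 22% in these data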;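 also: counterscreen of GAA850 promoter hits where activity marks nonselective or luminescence artifacts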
GAA850 confirm = GAA850 FXN promoter activation confirmation; shares compounds with FXN GAA850 act; HEK293 lucGAA850 FXN promoter luciferase reporter, 24 h; 100% = activation by SAHA; activation, % at 6 µM; hit rate 86% among 1,900; AID 588351;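 active = mean activation above a set limit taken from the primary screen, cut at about 8% in these data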;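 also: 0% = DMSO wells and 100% = 10 µM SAHA wells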
An asterisk follows results filed as active; · = not tested or not shown.

SMILES	ABCB6 inh 2	FXN GAA850 act	STAT3 act	AHR act	GAA30 counter	GAA850 confirm
COc1ccccc1Nc1nc(NCC2CCCO2)c2ccccc2n1 (stereo not drawn)	89	-1	93	19	·	·
COc1ccc(OC)c(C2NC(=O)N(C)C(C)=C2C(=O)OCc2ccccc2)c1 (stereo not drawn)	103	3	·	4	·	·
Cc1ccccc1NC(=O)Nc1cccs1	113	1	89	7	·	·
CCC(C)C(NC(=O)OC(C)(C)C)C(=O)NC(C(=O)N1CCCC1C(N)=O)C(C)CC (stereo not drawn)	103	0	100	-1	·	·
O=c1[nH]c(=O)n(C2OC(CO)C(O)C2O)cc1F (stereo not drawn)	90	19*	·	·	7	78*
CCOC(=O)C(NC(=O)c1ccccc1)=C1CCCCC1	113	1	100	3	·	·
N#Cc1nc(COc2ccccc2)oc1N1CCCCCC1	103	2	96	29	·	·
Cc1ccc(NC(=O)CCC(=O)NNC(=O)C(c2ccccc2)c2ccccc2)c(C)c1	102	0	106	-3	·	·
NC1=NC(=O)/C(=C\c2ccco2)S1	99	1	·	0	·	·
O=C(N/N=C/C(Br)=C\c1ccccc1)c1n[nH]c2c1CCC2	106	17*	142*	39	29*	68*
Cc1c(C=NCCOCc2ccccc2)cnn1C	102	10*	106	1	18	9.0*
O=S(=O)(c1ccc(Cl)cc1)N1CCN=C1SCc1ccc(Cl)c(Cl)c1	95	0	101	3	·	·
Cc1ccc(/C(C#N)=C\c2ccc(N3CCOCC3)o2)cc1	133	22*	124	-1	120*	53*
Cc1cc(NC(=O)c2c(F)cccc2Cl)n(-c2nc3ccccc3[nH]2)n1	102	-1	96	6	·	·
O=C(NNC(=O)c1ccc(Br)s1)c1ccc(F)c(S(=O)(=O)N2CCOCC2)c1	101	0	·	3	·	·
O=C(Nc1ccc(-c2nc3ccc(NC(=O)c4cccs4)cc3[nH]2)cc1)c1cccs1	92	15*	90	-1	3	32*
CN1CCN(Cc2cn(C)nc2-c2ccccc2F)CC1c1ccccc1 (stereo not drawn)	99	-2	104	0	·	·
O=C(N/N=C/C=C\c1ccco1)c1ccccn1	99	7.7*	·	2	63*	38*
CN(C)c1nc(C=C(C#N)C#N)c(Cl)n1-c1ccc(F)cc1	113	11*	97	·	-57	33*
CCOC(=O)c1cnn2c(C)cc(-c3ccc(F)cc3)nc12	105	8.3*	102	1	112*	37*
CCCCCCOc1ccc(/C(C)=N/NC2=NCCN2)cc1[N+](=O)[O-]	107	7.8*	103	24	28*	17*
Nc1ccn([C@@H]2O[C@H](CNCc3cc(Cl)ccc3OCc3ccc(Cl)cc3)[C@@H](O)[C@H]2O)c(=O)n1	106	1	·	·	·	·
Cc1cc(Cl)n2c(nc3cc(F)c(F)cc32)c1C#N	102	15*	123	·	-51	29*
N/C(=N\OC(=O)c1ccc(Cl)cc1Cl)c1ccccn1	99	-7	28	7	·	·
CC(Sc1nnc(N)s1)C(=O)Nc1ccc2c(c1)OCCO2 (stereo not drawn)	92	1	·	4	·	·
SMILES	ABCB6 inh 2	FXN GAA850 act	STAT3 act	AHR act	GAA30 counter	GAA850 confirm
CCOC(=O)c1c(CSC(=N)N)n(-c2ccccc2)c2cc(Br)c(OC(C)=O)cc12	99	10*	·	0	-7	33*
CCn1nc(C(=O)Nc2nc3ccccc3[nH]2)c2ccccc2c1=O	95	-1	90	2	·	·
CS(=O)(=O)c1ccc(C(=O)OCC(=O)N2CCOCC2)cc1[N+](=O)[O-]	99	9.7*	·	·	83*	39*
COc1ccc(-c2nnc(N(C)C(=O)c3ccno3)s2)cc1	103	12*	99	3	99*	30*
CCOc1ccccc1NC(=O)CCC(=O)Nc1ccccc1OCC	100	1	97	14	·	·
COc1ccc(NC(=S)Nc2ccccn2)cc1	101	8.3*	·	33	109*	32*
CN(C)CCCN(C(=O)c1cccc(N2C(=O)CCC2=O)c1)c1nc2cc3c(cc2s1)OCO3	102	1	104	-7	·	·
C1=C(c2ccccc2)CCN(c2ncnc3nc[nH]c23)C1	88	0	92	8	·	·
Cc1cc(C(=O)CCC(=O)N(C)CC(=O)Nc2ccccc2Br)c(C)s1	86	0	·	2	·	·
COC(=O)C1=C(C)N(C)C(=O)NC1c1cc(Cl)c(O)c(OC)c1 (stereo not drawn)	96	7.8*	93	2	10	12*
Cc1nn2c(nc(N3CCCCC3)c3ccccc32)c1C=O	96	9.5*	94	0	-3	12*
CC(C)=C(NC(=O)c1ccccc1)C(=O)Nc1cccc(C(=O)O)c1	101	1	98	-2	·	·
Cc1ccc2nc3c(cc(S(=O)(=O)c4ccccc4)c(=N)n3Cc3ccco3)c(=O)n2c1	90	9.3*	99	-3	22*	7
Oc1[nH]c2ccccc2c1N=Nc1ccccn1	89	5	·	·	·	·
c1ccc(-c2cn3ccccc3n2)cc1	91	4	·	·	·	·
CCOC(=O)c1c(NC(=O)CSc2nnc(-c3c[nH]c4ccccc34)n2CCOC)sc2c1CCCCC2	102	17*	109	3	5	8.2*
CS(=O)(=O)c1ccc(C(=O)OCc2nnc(-c3ccccc3)o2)cc1[N+](=O)[O-]	89	8.5*	93	·	-17	70*
Cc1cc(-c2n[nH]c(=S)n2/N=C/c2c[nH]c3ccccc23)n[nH]1	100	3	·	7	·	·
Nc1nc(N)nc(-c2ccc(Oc3ccccc3)cc2)n1	98	11*	107	9	27*	14*
CC(=O)CCc1ccc(OCC(O)CNCCOc2ccc(C)cc2)cc1 (stereo not drawn)	96	0	·	0	·	·
CC1(c2nnc(Cc3ccccc3)o2)CC(c2cccc(F)c2)=NO1 (stereo not drawn)	98	1	·	1	·	·
